Results reported in ChEMBL document CHEMBL1126032, “Nonpeptide renin inhibitors employing a novel 3-aza(or oxa)-2,4-dialkyl glutaric acid moiety as a P2/P3 amide bond replacement” (J Med Chem, 1992).

Columns and labels:
Renin [1] = target: T1, Renin (Homo sapiens, UniProt P00797); assay: In vitro potency against plasma renin at a pH of 7.4; assay type: cell-free
T1 sequence (P00797 whole entry): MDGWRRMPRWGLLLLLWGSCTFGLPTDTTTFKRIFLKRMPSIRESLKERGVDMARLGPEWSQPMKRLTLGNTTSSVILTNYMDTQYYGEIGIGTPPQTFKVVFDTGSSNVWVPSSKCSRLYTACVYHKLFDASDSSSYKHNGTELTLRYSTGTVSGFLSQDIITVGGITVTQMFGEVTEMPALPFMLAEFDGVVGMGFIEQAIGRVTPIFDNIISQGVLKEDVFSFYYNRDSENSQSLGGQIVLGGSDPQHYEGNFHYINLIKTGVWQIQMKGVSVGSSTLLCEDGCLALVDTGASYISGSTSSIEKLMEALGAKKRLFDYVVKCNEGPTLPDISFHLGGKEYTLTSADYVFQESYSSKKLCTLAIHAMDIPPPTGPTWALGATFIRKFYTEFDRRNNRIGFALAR
How it was run: (§1)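 Human renin, either purified enzyme or renin in plasma, was assayed at the stated pH. Inhibition was reported as IC50 in nM.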

Renin [2] = target: T1, Renin; assay: In vitro potency against purified renin at a pH of 6.0.; how it was run: as §1
Renin [3] = target: T1, Renin; assay: In vitro potency against plasma renin at a pH of 6.0; assay type: cell-free; how it was run: as §1
Renin [4] = target: T1, Renin; assay: In vitro potency against purified renin at a pH of 7.4; how it was run: as §1
[5] = Bioavailability in monkey (dose 10 mg/kg i.d. or 0.3 mg/kg i.v.); assay type: ADME, organism-based; conditions: primates, in vivo, iv
How it was run: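 Male cynomolgus monkeys (3–5 kg), salt-depleted, fasted overnight, pentobarbital-anesthetized (15 mg/kg bolus, then 0.10 mg kg⁻¹ min⁻¹ infusion). Compound given as HCl salt solution, either iv via a leg vein or id by catheter into the proximal duodenum after laparotomy; one dose per monkey. Serial plasma levels were measured by HPLC or bioassay, and AUC was fitted to a biexponential decay. Bioavailability = dose-corrected AUC(id)/AUC(iv) × 100.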

For `CCCC[C@H](O[C@@H](Cc1ccccc1)C(=O)N1CCC(OCOC)CC1)C(=O)N[C@@H](CC1CCCCC1)[C@@H](O)[C@@H](O)CC(C)C`, the IC50 (Renin [1]) was 13 nM, the IC50 (Renin [2]) was 1 nM and the IC50 (Renin [3]) was 3 nM. It also gave an IC50 (Renin [4]) of 3.2 nM.

`CC(C)C[C@H](O)[C@H](O)[C@H](CC1CCCCC1)NC(=O)[C@H](C)O[C@@H](Cc1ccccc1)C(=O)N1CCCCC1` gave an IC50 (Renin [1]) of 8100 nM and an IC50 (Renin [2]) of 25 nM.

Work on `CCCC[C@@H](N[C@@H](Cc1ccccc1)C(=O)N1CCOCC1)C(=O)N[C@@H](CC1CCCCC1)[C@@H](O)[C@@H](O)CC(C)C` yielded an IC50 (Renin [2]) of 750 nM.

In the case of `CCOC(=O)C(CCc1ccccc1)N[C@@H](C)C(=O)N[C@@H](CC1CCCCC1)[C@@H](O)[C@@H](O)CC(C)C` (single isomer, unassigned; more polar), the IC50 (Renin [2]) is reported as 150 nM.

In the case of `CCC[C@H](O[C@@H](Cc1ccccc1)C(=O)N1CCC(OCOC)CC1)C(=O)N[C@@H](CC1CCCCC1)[C@@H](O)[C@@H](O)CC(C)C`, the IC50 (Renin [1]) is reported as 31 nM, the IC50 (Renin [2]) is reported as 1.4 nM and the IC50 (Renin [3]) is reported as 3.3 nM. For the same molecule, the IC50 (Renin [4]) was 5.5 nM.

`CCCC[C@H](N[C@@H](Cc1ccccc1)C(=O)N1CCC(OCCOC)CC1)C(=O)N[C@@H](CC1CCCCC1)[C@@H](O)[C@@H](O)CC(C)C` gave an IC50 (Renin [1]) of 1800 nM and an IC50 (Renin [2]) of 31 nM.

Molecule `CC(C)CC(N[C@@H](CCc1ccccc1)C(=O)OC(C)(C)C)C(=O)N[C@@H](CC1CCCCC1)[C@@H](O)[C@@H](O)CC(C)C` (stereo in doubt; form 2) has an IC50 (Renin [2]) of 1000 nM.

Work on `CCOC(=O)C(CCc1ccccc1)N[C@@H](CC(C)C)C(=O)N[C@@H](CC1CCCCC1)[C@@H](O)[C@@H](O)CC(C)C` (single isomer, unassigned; more polar) yielded an IC50 (Renin [2]) of 160 nM.

Molecule `CC(C)C[C@H](O)[C@H](O)[C@H](CC1CCCCC1)NC(=O)[C@H](C)O[C@@H](Cc1ccccc1)C(=O)N1CCCC1` has an IC50 (Renin [1]) of 3700 nM.

`CCOC(=O)C(CCc1ccccc1)N[C@@H](C)C(=O)N[C@@H](CC1CCCCC1)[C@@H](O)[C@@H](O)CC(C)C` (single isomer, unassigned; less polar) gave an IC50 (Renin [2]) of 130 nM.

`CCCCNC(=O)[C@@H](C[C@H](O)[C@H](CC1CCCCC1)NC(=O)[C@H](CCCC)O[C@@H](Cc1ccccc1)C(=O)N1CCC(OCOC)CC1)C(C)C` gave an IC50 (Renin [1]) of 8.2 nM and an IC50 (Renin [2]) of 1.2 nM.

`CCCC[C@H](O[C@@H](Cc1ccccc1)C(=O)N1CCC(OC)CC1)C(=O)N[C@@H](CC1CCCCC1)[C@@H](O)[C@@H](O)CC(C)C` showed an IC50 (Renin [2]) of 44 nM.

With `CC(C)C[C@H](O)[C@H](O)[C@H](CC1CCCCC1)NC(=O)C(C)N[C@H](Cc1ccccc1)C(=O)N1CCOCC1` (single isomer, unassigned; less polar) the IC50 (Renin [2]) was 1600 nM.

`CCCC[C@H](O[C@@H](Cc1ccccc1)C(=O)N1CCOCC1)C(=O)N[C@@H](CC1CCCCC1)[C@@H](O)[C@@H](O)CC(C)C` gave an IC50 (Renin [1]) of 1000 nM and an IC50 (Renin [2]) of 15 nM.

`CC(C)C[C@H](O)[C@H](O)[C@H](CC1CCCCC1)NC(=O)[C@H](C)O[C@@H](Cc1ccccc1)C(=O)N1CCC1` showed an IC50 (Renin [1]) of 1000 nM.

With `CC(C)C[C@H](N[C@@H](Cc1ccccc1)C(=O)OC(C)(C)C)C(=O)N[C@@H](CC1CCCCC1)[C@@H](O)[C@@H](O)CC(C)C` the IC50 (Renin [2]) was 340 nM.

With `CCCC[C@H](O[C@@H](Cc1ccccc1)C(=O)N1CCC(OCCC)CC1)C(=O)N[C@@H](CC1CCCCC1)[C@@H](O)[C@@H](O)CC(C)C` the IC50 (Renin [2]) was 290 nM.

Molecule `CCCC[C@H](O[C@@H](Cc1ccccc1)C(=O)N1CCC(SCOC)CC1)C(=O)N[C@@H](CC1CCCCC1)[C@@H](O)[C@@H](O)CC(C)C` has an IC50 (Renin [1]) of 120 nM and an IC50 (Renin [2]) of 1.8 nM.

In the case of `CC(C)C[C@@H](N[C@@H](Cc1ccccc1)C(=O)OC(C)(C)C)C(=O)N[C@@H](CC1CCCCC1)[C@@H](O)[C@@H](O)CC(C)C`, the IC50 (Renin [2]) is reported as 2700 nM.

Work on `CCCC[C@H](O[C@@H](Cc1ccccc1)C(=O)N1CCC(OC[S+](C)[O-])CC1)C(=O)N[C@@H](CC1CCCCC1)[C@@H](O)[C@@H](O)CC(C)C` (some centres undefined) yielded an IC50 (Renin [2]) of 770 nM.

`COCOC1CCN(C(=O)[C@H](Cc2ccccc2)O[C@@H](C)C(=O)N[C@@H](CC2CCCCC2)[C@@H](O)[C@@H](O)CC(C)C)CC1` showed an IC50 (Renin [1]) of 340 nM, an IC50 (Renin [3]) of 27 nM and an IC50 (Renin [4]) of 7 nM.

For `CCN(CC)C(=O)[C@H](Cc1ccccc1)O[C@@H](C)C(=O)N[C@@H](CC1CCCCC1)[C@@H](O)[C@@H](O)CC(C)C`, the IC50 (Renin [2]) was > 1000 nM.

`CC(C)C[C@H](O)[C@H](O)[C@H](CC1CCCCC1)NC(=O)C(C)N[C@@H](Cc1ccccc1)C(=O)N1CCOCC1` (single isomer, unassigned; less polar) gave an IC50 (Renin [2]) of 85 nM.

`CCCC[C@H](N[C@@H](Cc1ccccc1)C(=O)N1CCOCC1)C(=O)N[C@@H](CC1CCCCC1)[C@@H](O)[C@@H](O)CC(C)C` showed an IC50 (Renin [1]) of 1200 nM and an IC50 (Renin [2]) of 13 nM.

With `CCOC(=O)C(CCc1ccccc1)N[C@@H](CC(C)C)C(=O)N[C@@H](CC1CCCCC1)[C@@H](O)[C@@H](O)CC(C)C` (stereo in doubt) the IC50 (Renin [2]) was 240 nM.

In the case of `CCCC[C@H](O[C@@H](Cc1ccccc1)C(=O)N1CCC(OCSC)CC1)C(=O)N[C@@H](CC1CCCCC1)[C@@H](O)[C@@H](O)CC(C)C`, the IC50 (Renin [2]) is reported as 130 nM.

`C=CCOC1CCN(C(=O)[C@H](Cc2ccccc2)O[C@@H](CCCC)C(=O)N[C@@H](CC2CCCCC2)[C@@H](O)[C@@H](O)CC(C)C)CC1` showed an IC50 (Renin [2]) of 160 nM.

For `CC(C)C[C@H](O)[C@H](O)[C@H](CC1CCCCC1)NC(=O)C(C)N[C@H](Cc1ccccc1)C(=O)N1CCOCC1` (single isomer, unassigned), the IC50 (Renin [2]) was 1000 nM.

For `CC(C)C[C@H](O)[C@H](O)[C@H](CC1CCCCC1)NC(=O)[C@H](C)O[C@@H](Cc1ccccc1)C(=O)N1CCOCC1`, the IC50 (Renin [1]) was 4300 nM and the IC50 (Renin [2]) was 45 nM.

With `CC(C)CC(N[C@@H](CCc1ccccc1)C(=O)OC(C)(C)C)C(=O)N[C@@H](CC1CCCCC1)[C@@H](O)[C@@H](O)CC(C)C` (stereo in doubt; form 1) the IC50 (Renin [2]) was 4000 nM.

Molecule `CCCC[C@H](O[C@@H](Cc1ccccc1)C(=O)N1CCC(OCS(C)(=O)=O)CC1)C(=O)N[C@@H](CC1CCCCC1)[C@@H](O)[C@@H](O)CC(C)C` has an IC50 (Renin [2]) of 780 nM.

`CCCC[C@H](O[C@@H](Cc1ccccc1)C(=O)N1CCC(CCOC)CC1)C(=O)N[C@@H](CC1CCCCC1)[C@@H](O)[C@@H](O)CC(C)C` showed an IC50 (Renin [1]) of 1300 nM and an IC50 (Renin [2]) of 18 nM.

`CCCC[C@H](N[C@@H](Cc1ccccc1)C(=O)N1CCC(OCOC)CC1)C(=O)N[C@@H](CC1CCCCC1)[C@@H](O)[C@@H](O)CC(C)C` showed an IC50 (Renin [1]) of 17 nM, an IC50 (Renin [2]) of 1.1 nM and an IC50 (Renin [3]) of 3.9 nM. The IC50 (Renin [4]) was 2.8 nM.

For `CCCCNC(=O)[C@@H](C[C@H](O)[C@H](CC1CCCCC1)NC(=O)[C@H](CCCC)N[C@@H](Cc1ccccc1)C(=O)N1CCC(OCOC)CC1)C(C)C`, the IC50 (Renin [1]) was 8.7 nM, the IC50 (Renin [2]) was 0.9 nM and the bioavailability [5] was 7.1%.

Molecule `CCCCC1CCN(C(=O)[C@H](Cc2ccccc2)O[C@@H](CCCC)C(=O)N[C@@H](CC2CCCCC2)[C@@H](O)[C@@H](O)CC(C)C)CC1` has an IC50 (Renin [2]) of 1100 nM.

`CC[C@H](O[C@@H](Cc1ccccc1)C(=O)N1CCC(OCOC)CC1)C(=O)N[C@@H](CC1CCCCC1)[C@@H](O)[C@@H](O)CC(C)C` showed an IC50 (Renin [1]) of 120 nM, an IC50 (Renin [2]) of 0.9 nM and an IC50 (Renin [3]) of 7.9 nM. It also gave an IC50 (Renin [4]) of 5.4 nM.

Molecule `CCCC[C@H](O[C@@H](Cc1ccccc1)C(=O)N1CCCCC1)C(=O)N[C@@H](CC1CCCCC1)[C@@H](O)[C@@H](O)CC(C)C` has an IC50 (Renin [2]) of 24 nM.

Work on `CCCC[C@H](O[C@@H](Cc1ccccc1)C(=O)N1CCC(O)CC1)C(=O)N[C@@H](CC1CCCCC1)[C@@H](O)[C@@H](O)CC(C)C` yielded an IC50 (Renin [2]) of 130 nM.

For `CCNC(=O)[C@H](Cc1ccccc1)O[C@@H](C)C(=O)N[C@@H](CC1CCCCC1)[C@@H](O)[C@@H](O)CC(C)C`, the IC50 (Renin [2]) was 130 nM.

`CC(C)C[C@H](O)[C@H](O)[C@H](CC1CCCCC1)NC(=O)C(C)N[C@@H](Cc1ccccc1)C(=O)N1CCOCC1` (single isomer, unassigned; more polar) gave an IC50 (Renin [2]) of 1000 nM.
